SR-BI uptake up: activators of SR-BI mediated DiI-HDL uptake, primary screen, ldlA[mSR-BI] CHO cells, DiI fluorescence | activation, % at 12.5 µM | 320,000 compounds, 0.096% hits | 3 h; 100 = double the neutral-control signal | AID 504775, 2011;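 active = mean replicate activation of at least 60% and every replicate at or above 60%; inconclusive = mean or all-replicate condition met, but not both; inactive = mean below 60% and not all replicates reaching 60%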;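 note: 0% = median plate neutral-control signal and 100% = twice that signal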
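Material: SR-BI-overexpressing, LDLR-lacking CHO cells | Dosing: Single compound concentration, delivered by pin transfer | Probe or stimulus: Labelled HDL, 10 µg/mL | Signal: Bottom-read cell fluorescence after medium removal, ex 550/em 595 nm | Schedule: 3 h, 37 °C | Evaluation: HDL uptake via cellular fluorescence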
SR-BI DiI inh: inhibitors of SR-BI mediated HDL lipid uptake, primary screen, ldlA[mSR-BI] cells, fluorescence, single point. ldlA[mSR-BI] CHO cells, DiI-HDL uptake fluorescence, 3 h. inhibition, % at 12.5 µM. 320,000 compounds, 0.96% hits. AID 488896, 2010;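 active = mean replicate inhibition of at least 70% and a set share of replicates each scoring 70 or more; inconclusive = meets just one of the two criteria; inactive = fails both criteria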;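 note: 0% = median of neutral control wells and 100% = median of positive control wells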
Target sequence (Q61009 whole entry, looked up): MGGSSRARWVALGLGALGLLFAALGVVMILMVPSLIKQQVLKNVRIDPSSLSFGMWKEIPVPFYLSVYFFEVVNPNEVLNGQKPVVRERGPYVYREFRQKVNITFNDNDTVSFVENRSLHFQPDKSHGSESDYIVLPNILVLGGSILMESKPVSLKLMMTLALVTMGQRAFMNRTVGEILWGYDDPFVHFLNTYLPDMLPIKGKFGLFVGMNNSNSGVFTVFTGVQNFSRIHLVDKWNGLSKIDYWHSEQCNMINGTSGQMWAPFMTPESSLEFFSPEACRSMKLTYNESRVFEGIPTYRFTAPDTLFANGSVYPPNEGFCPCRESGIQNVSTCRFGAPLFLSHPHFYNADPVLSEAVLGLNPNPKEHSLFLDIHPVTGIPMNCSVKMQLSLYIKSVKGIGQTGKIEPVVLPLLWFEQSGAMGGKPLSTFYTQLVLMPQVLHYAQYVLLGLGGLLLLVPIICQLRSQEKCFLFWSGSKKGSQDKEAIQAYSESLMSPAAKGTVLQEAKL
SMARCA2 activ: SMARCA2 (BRM) function activators, primary screen, cell-based, luminescence, high throughput | MG213 cells, MMTV-luciferase reporter, dexamethasone, overnight | activation, % at 9.1 µM | 370,000 compounds, 1% hits; in the data active = activation above about 7.8%;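 note: 0% = vehicle wells and 100% = reference activator wells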
TAG inh: inhibitors of triacylglycerol accumulation, primary screen, cell-based, uHTS, fluorescence, H9c2; H9c2 cells, Nile Red lipid (TAG) fluorescence; cells loaded with 200 µM oleic acid; inhibition, % at 12.5 µM; 230,000 compounds, 0.66% hits; AID 651582, 2012;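 active = pattern-corrected inhibition of lipid staining of at least 50% with the nuclear-stain viability signal not falling by more than 50%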;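 note: 0% = DMSO wells and 100% = triacsin C control wells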
Vif imaging: HIV Vif self-association inhibitors, primary screen, imaging, HEK293T, single point. HEK293T cells, Vif self-association by quenched fluorescence, 24 h. inhibition, % at 7.49 µM. 340,000 compounds, 0.35% hits; in the data active = inhibition above about 50%, passing the limit was not always enough; inconclusive = no clear call, values can overlap the other calls; inactive = below about 31%
The depositor's hits bear a star; ? = inconclusive; / = not tested or not shown. Hits are enriched below; roughly 2.5% of the tested compounds scored in any of these assays.

SMILES	SR-BI uptake up	SR-BI DiI inh	SMARCA2 activ	TAG inh	Vif imaging
CCOC(=O)c1ccc(NC(=O)c2nc[nH]c2C(=O)NCCNC(=O)c2[nH]cnc2C(=O)Nc2ccc(C(=O)OCC)cc2)cc1	15.2	-15.2	-0.8	135.0*	13.5
O=C(Nc1cccc(Cl)c1)c1nc[nH]c1C(=O)NCCCCNC(=O)c1[nH]cnc1C(=O)Nc1cccc(Cl)c1	17.5	-17.5	1.1	65.1*	21.6
O=C(NNC(=S)NC(=O)c1cccnc1)c1ccc(F)cc1	-24.9	24.9	-0.1	6.2	12.9
O=C(CNC(=O)c1ccc([N+](=O)[O-])cc1)N/N=C\c1ccc(OC(=O)c2ccccc2)cc1	-15.4	15.4	-3.8	4.8	50.2*
CCN(CC)C(=O)CC[C@@H]1CC[C@]2(CCCN(C(=O)c3ccccc3)C2)O1	/	/	0.2	/	/
CCCc1cc(C(=O)Nc2cnn(Cc3ccc(F)cc3)c2)no1	/	/	0.8	-11.6	-2.8
O=C(Nc1nc2ccc(Cl)cc2s1)c1ccc(N2CCCCC2)c([N+](=O)[O-])c1	-79.3	79.3*	-3.1	/	-2.3
CN(C)CCCN1CC(=O)N2CCc3ccc(Br)cc3C2CC1=O (stereo unspecified)	/	/	2.4	/	/
O=C(Nc1cc(S(=O)(=O)Nc2ccc(Cl)cc2)ccc1O)c1ccc(S(=O)(=O)N2CCCCCC2)cc1	-6.3	6.3	-1.6	19.3	-12.7
C/C(=C\CNc1ncnc2nc[nH]c12)CO	13.0	-13.0	-0.2	/	26.8
COc1cccc(NC(=O)c2cc([N+](=O)[O-])ccc2NCc2cccnc2)c1	1.9	-1.9	-2.1	/	-2.4
COc1ccc(CC(=O)Nc2ccc(-c3cn4cccc(C)c4n3)cc2)cc1OC	-65.7	65.7	-0.2	31.7	-5.0
CC(=O)c1ccc2cccc3c2c1N=CN3C	5.2	-5.2	3.2	/	67.2*
Cc1c(NC(=O)C(C)OC(=O)c2cc(Cl)nc(Cl)c2)c(=O)n(-c2ccccc2)n1C (stereo unspecified)	1.4	-1.4	-1.6	/	-5.7
O=C(CCN1C(=O)/C(=C\c2ccccc2)SC1=S)NNC(=O)c1ccccc1O	-99.4	99.5*	-2.9	/	-14.1
O=C(Nc1ccccc1C(=O)NCC1CC1)c1cccs1	/	/	-4.2	/	/
CC(Sc1nnc(NC2CC2)s1)C(=O)Nc1ccc(N2CCOCC2)cc1 (stereo unspecified)	16.0	-16.0	-2.1	12.3	7.7
CC1CCc2c(sc3ncnc(NCCCOC(C)C)c23)C1 (stereo unspecified)	-75.4	75.4*	-3.2	-24.7	-26.0
O=C1CCCN1CCCNc1ccc2nnc(CCC(=O)N3CCN(c4ccccc4)CC3)n2n1	-5.5	5.5	0.4	/	-4.3
COC(=O)CN1C(=S)N(c2ccc(OC)cc2)C(=O)/C1=C/c1cccs1	-59.6	59.6	0.7	/	20.6
COc1ccccc1-c1oc2ccccc2c1-c1ccc2cc[nH]c2c1	-80.0	80.0*	-1.4	22.2	-5.4
COC(=O)C1=C(C)N(CC(C)C)C(=S)NC1c1cccc(OC)c1 (stereo unspecified)	/	/	-2.3	/	/
CC(C)(C)C(=O)CSc1nnc(SCc2cccc3ccccc23)s1	/	/	-4.4	/	/
C[C@@H]1CN([C@H](C)CO)C(=O)CCCn2cc(nn2)CO[C@H]1CN(C)C(=O)Oc1ccccc1	/	/	-2.8	/	/
COc1cc2c(cc1NC(=S)Nc1cccc3ccccc13)oc1ccccc12	-76.8	76.8*	1.5	/	/
SMILES	SR-BI uptake up	SR-BI DiI inh	SMARCA2 activ	TAG inh	Vif imaging
O=C(NCCc1ccccc1)Nc1ccc2c(c1)OCO2	14.0	-14.0	7.8*	/	0.7
Oc1c(C(c2ccccc2Cl)N2CCCC2)ccc2cccnc12 (stereo unspecified)	-8.5	8.5	-1.1	62.4*	2.1
Cc1cc(C)n(-c2ccc(NC(=O)C3CCCCN3C(=O)c3ccoc3)cc2)n1 (stereo unspecified)	-12.6	12.6	-1.1	6.4	-4.9
CCn1c(C(=O)NCc2cccnc2)cc2sc(Cl)cc21	418.3*	-418.3	0.4	/	-5.3
O=C(NCc1cccc(C(F)(F)F)c1)c1cccc2c1C(=O)c1ccc(N3CCC(Cc4ccccc4)CC3)cc1S2(=O)=O	-33.8	33.8	/	-31.2	122.5*
CCCOc1ccc(-c2c(C(=O)N/N=C/c3ccc(C)o3)nnn2-c2nonc2N)cc1	-78.3	78.3*	-1.9	/	-1.3
COc1ccc(Nc2nc(-c3cccc([N+](=O)[O-])c3)nc3ccccc23)cc1	-87.6	87.6*	-2.1	/	9.7
CN(C(=O)[C@@H](Cc1ccccc1)NC(=O)[C@H]1O[C@@H](n2cnc3c(=O)[nH]c(N)nc32)[C@H](O)[C@@H]1O)C1CCCCC1	/	/	-0.6	/	/
COC(=O)N1C[C@H](OCCCOCc2ccccc2)[C@H]2C[C@@H]1c1ccccc1O2	/	/	-1.9	/	/
COc1ccc(-c2cc(C(=O)Nc3cnn(Cc4ccccc4C)c3)no2)cc1OC	-57.3	57.3	/	/	86.2*
CCOc1ccc2nc(-c3ccccc3)[nH]c2c1	-14.1	14.1	3.1	50.3*	0.3
O=C(O)CNc1nc(NCc2ccc(Cl)cc2)ccc1[N+](=O)[O-]	/	/	-3.4	-8.4	17.9
O=[N+]([O-])c1ccc(-c2nc(Nc3ccc(O)cc3)c3ccccc3n2)cc1	-90.7	90.7*	-4.0	/	-17.3
O=C(CNC(=O)CNC(=O)c1ccc(Cl)cc1Cl)NCc1cccc(Cl)c1	-4.8	4.8	1.0	/	0.8
CCN(CCC(=O)Nc1cc(OC)ccc1OC)Cc1ccccc1	/	/	-3.0	/	/
Cc1cccc(Cn2cc(CN3CC(N(C)CCCOC(=O)c4cc5ccccc5o4)CS3(=O)=O)nn2)c1 (stereo unspecified)	/	/	0.1	/	/
CCOC(=O)C(=O)NC12CC3CC(CC(C3)C1)C2	63.1*	-63.1	-2.2	/	/
CCCn1c(=N)c(C(=O)NCc2ccc3c(c2)OCO3)cc2c(=O)n3cccc(C)c3nc21	22.6	-22.6	4.7	/	92.5*
COc1ccc(CNC(=O)c2sc3nc(C)c(Cl)c(C)c3c2N)cc1	/	/	-3.3	/	/
Cc1ccc(C(=O)Nc2ccc(C(=O)N/N=C/c3ccccn3)cc2)cc1	-76.0	76.0*	-0.5	/	18.2
O=C(C(=O)N1CCN(C(=O)C2CCC2)CC1)c1cccc(C(F)(F)F)c1	/	/	-1.9	/	/
CCOc1ccc(NC(=S)NNC(=S)Nc2cccc(C(F)(F)F)c2)cc1	-93.3	93.3*	-0.3	-38.6	12.5
Cc1cccc(C(=O)NNC(=O)c2ccccc2C)c1	15.9	-15.9	-1.6	-7.1	2.7
COc1ccc(C(=O)NNC(=O)c2ccc3ccccc3c2O)cc1	-75.5	75.5*	-1.7	-0.6	-3.1
COCCn1c(-c2ccccc2)nc2oc3cc(OC)ccc3c(=O)c2c1=O	-59.1	59.1	-1.4	/	-2.8
COc1ccc(NS(=O)(=O)c2cccc(C(=O)N/N=C/c3ccccc3OC)c2)cc1	-82.3	82.3*	0.4	15.5	17.2
Cc1ccc(NC(=O)c2ccc(Nc3c([N+](=O)[O-])cc([N+](=O)[O-])cc3[N+](=O)[O-])cc2)cc1	-102.1	102.1*	-10.8	/	-4.4
CCCCCCCCN1C(=O)[C@@H](CC(=O)NCCCCc2ccccc2)C[C@@]2(C(=O)OC)C1=C[C@H](C1CCCC1)O[C@@H]2C	/	/	-0.5	/	/
